In ChEMBL document CHEMBL1148397, “Synthesis and biological evaluation of 2,3,5-substituted [1,2,4]thiadiazoles as allosteric modulators of adenosine receptors” (J Med Chem, 2004):

Columns and labels:
[1] = molecular target: T1, Adenosine receptor A1 (Homo sapiens) (UniProt P30542); assay: Percent remaining of radioligand [3H]CCPA binding to human adenosine A1 receptor at 10 uM
T1 sequence (whole entry): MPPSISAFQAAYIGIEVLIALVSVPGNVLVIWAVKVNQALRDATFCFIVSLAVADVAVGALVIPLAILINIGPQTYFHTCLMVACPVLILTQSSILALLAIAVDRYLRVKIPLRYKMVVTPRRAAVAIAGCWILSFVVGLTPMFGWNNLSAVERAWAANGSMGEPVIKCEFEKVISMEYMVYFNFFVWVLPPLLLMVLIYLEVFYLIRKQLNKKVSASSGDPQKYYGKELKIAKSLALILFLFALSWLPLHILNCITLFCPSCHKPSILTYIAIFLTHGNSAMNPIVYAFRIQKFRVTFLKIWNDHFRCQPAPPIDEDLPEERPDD
Summary of the method: (§1)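 Radioligand displacement: CHO human A1 receptor membranes (40 μg protein, 2 IU/mL adenosine deaminase) with ~1.0 nM [3H]CCPA plus fixed or increasing compound, 60 min at 25 °C in Tris-HCl. Nonspecific binding defined with 10 μM DPCPX. Ice-cold dilution, GF/B filtration, scintillation counting. Results as % specific binding, control 100%. Means of 2–3 experiments in duplicate.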

[2] = molecular target: T1, Adenosine receptor A1 (Homo sapiens); assay: Percent remaining of radioligand [3H]DPCPX binding to human adenosine A1 receptor at 1 uM
Summary of the method: (§2)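 CHO human A1 receptor membranes (40 μg protein, 2 IU/mL adenosine deaminase) incubated 60 min at 25 °C in Tris-HCl with ~1.6 nM [3H]DPCPX and a fixed compound concentration. Nonspecific binding defined with 10 μM CPA. Filtration on GF/B, scintillation counting. Reported as % specific binding remaining (control 100%, nonspecific 0%). Means of 2–3 experiments in duplicate.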

[3] = molecular target: T1, Adenosine receptor A1 (Homo sapiens); assay: Percent remaining of radioligand [3H]DPCPX binding to human adenosine A1 receptor at 10 uM; summary of the method: as §2
Adenosine receptor A1 [4] = molecular target: T2, Adenosine receptor A1 (Homo sapiens, UniProt P30542); assay: Effective concentration for displacement of [3H]CCPA from human A1 adenosine receptor after 60 min; summary of the method: as §1
T2 sequence (P30542 whole entry): T1 sequence (whole entry)

Adenosine receptor A1 [5] = molecular target: T2, Adenosine receptor A1; assay: Effective concentration for displacement of [3H]-CCPA from human adenosine A1 receptor after 60 min; summary of the method: as §1
[6] = molecular target: T1, Adenosine receptor A1 (Homo sapiens); assay: Dissociation constant for [3H]DPCPX binding to human adenosine A1 receptor plus or minus compound (10 uM); t1/2 = 6.61 min
[7] = molecular target: T1, Adenosine receptor A1 (Homo sapiens); assay: Association constant for [3H]DPCPX binding to human adenosine A1 receptor plus or minus compound (10 uM); appt1/2 = 3.85 min
Summary of the method: (§3)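 Membranes from CHO cells expressing recombinant human A1 receptor (40 μg protein) preincubated 30 min at 25 °C with compound. Association started by adding [3H]DPCPX (0.34–0.36 nM), stopped at time points by rapid dilution, then filtered on GF/B and washed with ice-cold buffer. Membranes carry 2 IU/mL adenosine deaminase.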

[8] = molecular target: T1, Adenosine receptor A1 (Homo sapiens); assay: Dissociation constant for [3H]-CCPA binding to human adenosine A1 receptor plus or minus compound (10 uM); t1/2 = 5.37 min
[9] = molecular target: T1, Adenosine receptor A1 (Homo sapiens); assay: Dissociation constant for [3H]CCPA binding to human adenosine A1 receptor plus or minus compound (7 uM); t1/2 = 6.48 min.
[10] = molecular target: T1, Adenosine receptor A1 (Homo sapiens); assay: Dissociation constant for [3H]DPCPX binding to human adenosine A1 receptor plus or minus compound (7 uM); t1/2 = 5.27 min.
[11] = molecular target: T1, Adenosine receptor A1 (Homo sapiens); assay: Association constant for [3H]DPCPX binding to human Adenosine A1 receptor plus or minus compound (7 uM); appt1/2 = 1.77 min.; summary of the method: as §3

A Remaining [1] of 30%, a Remaining [2] of 104% and a Remaining [3] of 109% were found for `CC/N=c1\nc(-c2ccccc2)n(-c2ccc(Cl)cc2)s1` in this work.
A Remaining [1] of 35%, a Remaining [2] of 100% and a Remaining [3] of 114% were found for `C/N=c1\nc(-c2ccc(OC)cc2)n(-c2ccccc2)s1` in this work.
A Remaining [1] of 5%, a Remaining [2] of 99% and a Remaining [3] of 109% were found for `C/N=c1\nc(-c2ccccc2)n(-c2cccc(C)c2)s1` in this work. For the same compound, the EC50 (Adenosine receptor A1 [4]) was 640 nM.
A Remaining [1] of 15%, a Remaining [2] of 106% and a Remaining [3] of 119% were found for `C/N=c1\nc(-c2ccc(Cl)cc2)n(-c2ccccc2)s1` in this work.
A Remaining [1] of 6%, a Remaining [2] of 103% and a Remaining [3] of 114% were found for `CC/N=c1\nc(-c2ccccc2)n(-c2ccccc2)s1` in this work.
A Remaining [1] of 35%, a Remaining [2] of 100% and a Remaining [3] of 90% were found for `CC/N=c1\nc(-c2ccccc2)n(-c2ccc(Cl)c(Cl)c2)s1` in this work.
A Remaining [1] of 36%, a Remaining [2] of 96% and a Remaining [3] of 93% were found for `C/N=c1\nc(-c2cccc(Cl)c2)n(-c2cccc(Cl)c2)s1` in this work.
A Remaining [1] of 32%, a Remaining [2] of 100% and a Remaining [3] of 61% were found for `CC/N=c1\nc(-c2ccc(C)cc2)n(-c2ccc(C)cc2)s1` in this work. The EC50 (Adenosine receptor A1 [5]) was 1600 nM.
A Remaining [1] of 28%, a Remaining [2] of 101% and a Remaining [3] of 105% were found for `CC/N=c1\nc(-c2ccccc2)n(-c2ccc(C)cc2)s1` in this work.
A Remaining [1] of 225%, a Remaining [2] of 87% and a Remaining [3] of 68% were found for `Cc1sc(N)c(C(=O)c2cccc(C(F)(F)F)c2)c1C` in this work.
A Remaining [1] of 20%, a Remaining [2] of 104% and a Remaining [3] of 97% were found for `C/N=c1\nc(-c2ccc(C)cc2)n(-c2ccc(C)cc2)s1` in this work.
A Remaining [1] of 39%, a Remaining [2] of 101% and a Remaining [3] of 86% were found for `CC/N=c1\nc(-c2ccccc2)n(-c2cccc(Cl)c2)s1` in this work.
A Remaining [1] of 33%, a Remaining [2] of 94% and a Remaining [3] of 111% were found for `C/N=c1\nc(-c2ccccc2)n(-c2ccc(Cl)c(Cl)c2)s1` in this work.
A Remaining [1] of 31%, a Remaining [2] of 99% and a Remaining [3] of 123% were found for `C/N=c1\nc(-c2ccccc2)n(-c2ccc(C)cc2)s1` in this work.
A Remaining [1] of 24%, a Remaining [2] of 103% and a Remaining [3] of 120% were found for `CC/N=c1\nc(-c2ccccc2)n(-c2ccc(OC)cc2)s1` in this work.
A k off [6] of 0.00184 s⁻¹, a Remaining [1] of 10% and a Remaining [2] of 104% were found for `C/N=c1\nc(-c2ccccc2)n(-c2ccccc2)s1` in this work. It also gave a Remaining [3] of 149%, a kon [7] of 3.5e+06 M⁻¹ s⁻¹ and a k off [8] of 0.00217 s⁻¹. It also gave an EC50 (Adenosine receptor A1 [5]) of 2800 nM.
A Remaining [1] of 20%, a Remaining [2] of 93% and a Remaining [3] of 119% were found for `C/N=c1\nc(-c2ccc(Cl)cc2)n(-c2ccc(Cl)cc2)s1` in this work.
A Remaining [1] of 35%, a Remaining [2] of 96% and a Remaining [3] of 108% were found for `C/N=c1\nc(-c2ccccc2)n(-c2cccc(Cl)c2)s1` in this work.
A Remaining [1] of 24%, a Remaining [2] of 95% and a Remaining [3] of 84% were found for `CC/N=c1\nc(-c2ccc(Cl)cc2)n(-c2ccc(Cl)cc2)s1` in this work.
A k off [9] of 0.00184 s⁻¹, a k off [10] of 0.00217 s⁻¹ and a Remaining [1] of 24% were found for `C/N=c1\nc(-c2ccccc2)n(-c2ccc(OC)cc2)s1` in this work. The Remaining [2] was 103%, the Remaining [3] was 132% and the kon [11] was 1.98e+07 M⁻¹ s⁻¹. The EC50 (Adenosine receptor A1 [5]) was 2400 nM.
A Remaining [1] of 6%, a Remaining [2] of 98% and a Remaining [3] of 75% were found for `CC/N=c1\nc(-c2ccccc2)n(-c2cccc(C)c2)s1` in this work.
A Remaining [1] of 33%, a Remaining [2] of 94% and a Remaining [3] of 126% were found for `C/N=c1\nc(-c2ccccc2)n(-c2ccc(Cl)cc2)s1` in this work.
